Results pooled from the literature.
Protocols differ between the studies behind these lines.
Organism: Trypanosoma brucei
Observed: parasite growth

| SMILES | assay | system | setting | endpoint | result |
| --- | --- | --- | --- | --- | --- |
| COC(=O)C1CCN(C(=O)c2ccc(N(CCO)Cc3cnc4nc(N)nc(N)c4n3)cc2)CC1 | resazurin |  | 10 µM, 72 h | inhibition | 9% |
| N=C(N)c1ccc(OCCCCCOc2ccc(C(=N)N)cc2)cc1 | resazurin | RHODESIENSE STIB900 |  | IC50 | 1.8 nM |
| Cc1ccc(C(=O)Nc2ccc(S(=O)(=O)O)c3cc(S(=O)(=O)O)cc(S(=O)(=O)O)c23)cc1NC(=O)c1cccc(NC(=O)Nc2cccc(C(=O)Nc3cc(C(=O)Nc4ccc(S(=O)(=O)O)c5cc(S(=O)(=O)O)cc(S(=O)(=O)O)c45)ccc3C)c2)c1 | resazurin |  |  | IC50 | 60 nM |
| COc1cc2c(cc1Nc1nc(Nc3ccsc3C(N)=O)c3cc[nH]c3n1)N(C(=O)CN(C)C)CCC2 |  |  |  | EC50 | 631 nM |
| CC1CS(=O)(=O)CCN1/N=C/c1ccc([N+](=O)[O-])o1 (centres unmarked) |  |  |  | IC50 | 3500 nM |
| COc1cc(Nc2ncc3c(C)nc(-c4cccc(Oc5ccccc5)c4)n3n2)cc(OC)c1OC |  |  |  | EC50 | 794 nM |
| CN(Cc1cnc2nc(N)nc(N)c2n1)c1ccc(C(=O)N2CCCCC2)cc1 | resazurin |  | 10 µM, 72 h | inhibition | 48% |
| O=[N+]([O-])c1c(CS(=O)(=O)c2ccccc2)nc2c(-c3cccc(C(F)(F)F)c3)cc(Cl)cn12 | resazurin |  | trypomastigote | IC50 | 40 to 160 nM |
| C[C@@H](Oc1cc(-n2cnc3ccc(OCC4CCN(C)CC4)cc32)sc1C(N)=O)c1ccccc1Cl |  |  |  | EC50 | 15.8 nM |
| CCOC(=O)C1CCN(C(=O)c2ccc(N(C)Cc3cnc4nc(N)nc(N)c4n3)cc2)CC1 | resazurin |  | 10 µM, 72 h | inhibition | 47% |
| OC(c1ccccc1)c1ccccc1 |  |  |  | EC50 | > 100000 nM |
| COc1ccc(Oc2ccc(CNCc3cnc4nc(N)nc(N)c4n3)cc2)cc1 | resazurin |  | 10 µM, 72 h | inhibition | 31% |
| Cc1ccc2nc(-c3ccc(F)c(F)c3)c(CN3CCC(Cc4ccccc4)CC3)n2c1 |  |  | 48 h | EC90 | 18100 nM |
| CCCOC(=O)C1CCN(C(=O)c2ccc(N(C)Cc3cnc4nc(N)nc(N)c4n3)cc2)CC1 | resazurin |  | 10 µM, 72 h | inhibition | 51% |
| ClCCOC1c2ccccc2CCc2ccccc21 |  |  |  | EC50 | 27900 nM |
| COC(=O)C1CCN(C(=O)c2ccc(NCc3cnc4nc(N)nc(N)c4n3)cn2)CC1 | resazurin |  | 10 µM, 72 h | inhibition | 10% |

| SMILES | assay | system | setting | endpoint | result |
| --- | --- | --- | --- | --- | --- |
| O=C(Nc1ccc2c(c1)B(O)OC2)Nc1ccc(F)c(C(F)(F)F)c1 |  | RHODESIENSE STIB900 |  | IC50 | 520 nM |
| N=C(N)c1ccc(OCCCCCOc2ccc(C(=N)N)cc2)cc1 |  |  |  | EC50 | 1.24 nM |
| Fc1ccc(-c2ncn(C3CCNCC3)c2-c2ccnc(Oc3ccc(Oc4ccccc4)cc3)n2)cc1 |  |  |  | EC50 | 794 nM |
| COc1c(Br)cc(Br)cc1CN[C@H]1CCCN(c2nc3nc(Cl)ccc3[nH]2)C1 |  |  |  | EC50 | 40 nM |
| Cc1ccc2nc(-c3ccc(Cl)cc3)cn2c1 |  |  | 48 h | EC50 | 10400 nM |
| CS(=O)(=O)CCNCc1cc(-c2cc3c(Nc4ccc(OCc5cccc(F)c5)c(Cl)c4)ncnc3s2)cs1 |  |  |  | EC50 | 794 nM |
| O=C(Nc1ccnc(C(F)(F)F)c1)Nc1cccc2c1OC(F)(F)O2 |  | RHODESIENSE STIB900 |  | IC50 | 14000 nM |
| CONC(=O)CN1C(=O)CNC2(C1=O)C1CC3CC(C1)CC2C3 (centres unmarked) |  |  | pH 7.4, blood stage | IC50 | 542000 nM |
| OC1c2ccccc2CCc2ccccc21 |  |  |  | EC50 | 51300 nM |
| Cc1ccc2nc(-c3ccc(F)c(F)c3)c(CN3CCN(C4CCCCC4)CC3)n2c1 |  |  | 48 h | EC50 | > 20000 nM |
| COc1cc(Nc2nccc(Nc3ccc4c(C)n[nH]c4c3)n2)cc(OC)c1OC |  |  |  | EC50 | 631 nM |
| NC(=O)C1CCN(C(=O)c2ccc(NCc3cnc4nc(N)nc(N)c4n3)cc2)CC1 | resazurin |  | 10 µM, 72 h | inhibition | 12% |
| CCCN1CCC(c2ccc(Nc3nc(Nc4cc(F)ccc4C(N)=O)c4cc[nH]c4n3)c(OC)c2)CC1 |  |  |  | EC50 | 1580 nM |
| COc1ccc(CNC(=O)c2ccc(CNCc3cnc4nc(N)nc(N)c4n3)cc2)cc1OC | resazurin |  | 10 µM, 72 h | inhibition | 36% |
| NS(=O)(=O)c1ccc(Nc2cc(-c3ccc(O)c(F)c3)n[nH]2)cc1 |  |  |  | EC50 | 6310 nM |
| CCS(=O)(=O)N(C)c1ccc(NC(=O)c2cccc(C(=N)N)c2)cc1OCc1ccc(C(=N)N)cc1 |  |  |  | IC50 | 500 nM |
